Assay results reported in ChEMBL document CHEMBL5724801, “EUbOPEN Chemogenomics Library - Multiplex” (2024).
“And” between values parts separate entries of the source, which are not always exact repeats. Equal entries are not always repeated.

Test system: Fibroblast
Assay: Multiplex assay against human fibroblast
Assay type: toxicity, cell-based
Procedure, shortened: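 Cells were classed with CellPathfinder machine-learning gating, first as Hoechst high-intensity objects or normal cells, then (normal cells) as healthy, pyknosed or fragmented nuclei, and finally (pyknosed cells) as mitotic or apoptotic. Staining of live cells at seeding used Hoechst33342, BioTracker Green Microtubule Cytoskeleton Dye, MitoTracker Red and Annexin V Alexa Fluor 680, with imaging on a CQ1 microscope at 37°C and 5% CO2 after compound addition. Tubulin, mitochondrial-mass and membrane-permeability phenotypes are per cents of healthy-nucleus cells.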

[1] = 12 h, 1 µM, compound concentration 1 uM
[2] = 12 h, 10 µM, compound concentration 10 uM
[3] = 24 h, 1 µM, compound concentration 1 uM
[4] = 24 h, 10 µM, compound concentration 10 uM
[5] = 48 h, 1 µM, compound concentration 1 uM
[6] = 48 h, 10 µM, compound concentration 10 uM

CC(/C=C1\SC(=S)N(CCCC(=O)Nc2ccc(C(=O)O)c(O)c2)C1=O)=C\c1ccccc1
Population Apoptotic (%) [1]: 50% and 33%
Population Fragmented Nuclei (%) [1]: 14% and 19%
Population Healthy Nuclei (%) [1]: 71% and 60%
Population Hoechst High Intensity Objects (%) [1]: 2% and 3%
Population Membrane Permeable-Phenotype (%) [1]: 0% and 13%
Population Mitochondria Different-Phenotype (%) [1]: 2% and 9%
Population Mitotic Cells (%) [1]: 50% and 66%
Population Normal (%) [1]: 97% and 96%
Population Pyknosed Nuclei (%) [1]: 13% and 19%
Population Tubulin-Different-Phenotype (%) [1]: 28% and 54%
Total Cell Count [1]: 206 and 157
Population Apoptotic (%) [2]: 56% and 40%
Population Fragmented Nuclei (%) [2]: 15% and 19%
Population Healthy Nuclei (%) [2]: 70% and 48%
Population Hoechst High Intensity Objects (%) [2]: 2% and 4%
Population Membrane Permeable-Phenotype (%) [2]: 0% and 8%
Population Mitochondria Different-Phenotype (%) [2]: 5%
Population Mitotic Cells (%) [2]: 43% and 59%
Population Normal (%) [2]: 97% and 95%
Population Pyknosed Nuclei (%) [2]: 13% and 31%
Population Tubulin-Different-Phenotype (%) [2]: 44% and 54%
Total Cell Count [2]: 123 and 122
Population Apoptotic (%) [3]: 54% and 33%
Population Fragmented Nuclei (%) [3]: 17%
Population Healthy Nuclei (%) [3]: 72% and 63%
Population Hoechst High Intensity Objects (%) [3]: 1% and 2%
Population Membrane Permeable-Phenotype (%) [3]: 2% and 5%
Population Mitochondria Different-Phenotype (%) [3]: 4% and 12%
Population Mitotic Cells (%) [3]: 45% and 66%
Population Normal (%) [3]: 98% and 97%
Population Pyknosed Nuclei (%) [3]: 10% and 19%
Population Tubulin-Different-Phenotype (%) [3]: 25% and 44%
Total Cell Count [3]: 208 and 144
Population Apoptotic (%) [4]: 66% and 53%
Population Fragmented Nuclei (%) [4]: 11% and 20%
Population Healthy Nuclei (%) [4]: 81% and 53%
Population Hoechst High Intensity Objects (%) [4]: 0% and 4%
Population Membrane Permeable-Phenotype (%) [4]: 0% and 11%
Population Mitochondria Different-Phenotype (%) [4]: 4%
Population Mitotic Cells (%) [4]: 33% and 46%
Population Normal (%) [4]: 99% and 95%
Population Tubulin-Different-Phenotype (%) [4]: 25% and 70%
Total Cell Count [4]: 119 and 120
Population Apoptotic (%) [5]: 78% and 45%
Population Fragmented Nuclei (%) [5]: 24% and 29%
Population Healthy Nuclei (%) [5]: 66% and 56%
Population Hoechst High Intensity Objects (%) [5]: 3% and 1%
Population Membrane Permeable-Phenotype (%) [5]: 1% and 7%
Population Mitochondria Different-Phenotype (%) [5]: 2% and 6%
Population Mitotic Cells (%) [5]: 21% and 54%
Population Normal (%) [5]: 96% and 98%
Population Pyknosed Nuclei (%) [5]: 9% and 14%
Population Tubulin-Different-Phenotype (%) [5]: 31% and 44%
Total Cell Count [5]: 216 and 159
Population Apoptotic (%) [6]: 46% and 59%
Population Fragmented Nuclei (%) [6]: 18% and 34%
Population Healthy Nuclei (%) [6]: 69% and 46%
Population Hoechst High Intensity Objects (%) [6]: 0% and 3%
Population Membrane Permeable-Phenotype (%) [6]: 0% and 5%
Population Mitochondria Different-Phenotype (%) [6]: 1% and 5%
Population Mitotic Cells (%) [6]: 53% and 40%
Population Normal (%) [6]: 100% and 96%
Population Pyknosed Nuclei (%) [6]: 12% and 19%
Population Tubulin-Different-Phenotype (%) [6]: 33% and 58%
Total Cell Count [6]: 124 and 118

CCOC(=O)c1cnn(-c2ccc(NC(=O)C(Cl)=C(Cl)Cl)cc2)c1C(F)(F)F
Population Apoptotic (%) [1]: 8.82% and 15%
Population Fragmented Nuclei (%) [1]: 15.65% and 11.22%
Population Healthy Nuclei (%) [1]: 61.22% and 68.37%
Population Hoechst High Intensity Objects (%) [1]: 0%
Population Membrane Permeable-Phenotype (%) [1]: 5.56% and 0%
Population Mitochondria Different-Phenotype (%) [1]: 6.67% and 10.45%
Population Mitotic Cells (%) [1]: 91.18% and 85%
Population Normal (%) [1]: 100%
Population Pyknosed Nuclei (%) [1]: 23.13% and 20.41%
Population Tubulin-Different-Phenotype (%) [1]: 8.89% and 11.94%
Total Cell Count [1]: 147 and 196
Population Apoptotic (%) [2]: 23.28% and 49.64%
Population Fragmented Nuclei (%) [2]: 10.69% and 2.33%
Population Healthy Nuclei (%) [2]: 16.35% and 18.02%
Population Hoechst High Intensity Objects (%) [2]: 0%
Population Membrane Permeable-Phenotype (%) [2]: 7.69% and 12.9%
Population Mitotic Cells (%) [2]: 76.72% and 50.36%
Population Normal (%) [2]: 100%
Population Pyknosed Nuclei (%) [2]: 72.96% and 79.65%
Population Tubulin-Different-Phenotype (%) [2]: 42.31% and 54.84%
Total Cell Count [2]: 159 and 172
Population Apoptotic (%) [3]: 32.35% and 26.32%
Population Fragmented Nuclei (%) [3]: 13.42% and 8.93%
Population Healthy Nuclei (%) [3]: 63.76% and 82.59%
Population Hoechst High Intensity Objects (%) [3]: 0%
Population Membrane Permeable-Phenotype (%) [3]: 1.05% and 1.08%
Population Mitochondria Different-Phenotype (%) [3]: 5.26% and 3.78%
Population Mitotic Cells (%) [3]: 67.65% and 73.68%
Population Normal (%) [3]: 100%
Population Pyknosed Nuclei (%) [3]: 22.82% and 8.48%
Population Tubulin-Different-Phenotype (%) [3]: 12.63% and 12.43%
Total Cell Count [3]: 149 and 224
Population Apoptotic (%) [4]: 37.76% and 80.65%
Population Fragmented Nuclei (%) [4]: 17.09% and 8.6%
Population Healthy Nuclei (%) [4]: 20.89% and 24.73%
Population Hoechst High Intensity Objects (%) [4]: 0%
Population Membrane Permeable-Phenotype (%) [4]: 15.15% and 43.48%
Population Mitochondria Different-Phenotype (%) [4]: 0% and 19.57%
Population Normal (%) [4]: 100%
Population Pyknosed Nuclei (%) [4]: 62.03% and 66.67%
Population Tubulin-Different-Phenotype (%) [4]: 39.39% and 84.78%
Total Cell Count [4]: 158 and 186
Population Apoptotic (%) [5]: 35.29% and 26.67%
Population Fragmented Nuclei (%) [5]: 12.65% and 7.11%
Population Healthy Nuclei (%) [5]: 77.11% and 86.22%
Population Hoechst High Intensity Objects (%) [5]: 0%
Population Membrane Permeable-Phenotype (%) [5]: 0.78% and 1.55%
Population Mitotic Cells (%) [5]: 64.71% and 73.33%
Population Normal (%) [5]: 100%
Population Pyknosed Nuclei (%) [5]: 10.24% and 6.67%
Population Tubulin-Different-Phenotype (%) [5]: 4.69% and 11.86%
Total Cell Count [5]: 166 and 225
Population Apoptotic (%) [6]: 35.48% and 83.87%
Population Fragmented Nuclei (%) [6]: 22.75% and 43.62%
Population Healthy Nuclei (%) [6]: 58.68% and 39.89%
Population Hoechst High Intensity Objects (%) [6]: 0%
Population Membrane Permeable-Phenotype (%) [6]: 14.29% and 37.33%
Population Mitochondria Different-Phenotype (%) [6]: 15.31% and 25.33%
Population Normal (%) [6]: 100%
Population Pyknosed Nuclei (%) [6]: 18.56% and 16.49%
Population Tubulin-Different-Phenotype (%) [6]: 40.82% and 89.33%
Total Cell Count [6]: 167 and 188

CN(C)Cc1cccc(NC(=C2C(=O)Nc3cc(C(=O)N(C)C)ccc32)c2ccccc2)c1
Population Fragmented Nuclei (%) [1]: 12.28% and 5.26%
Population Healthy Nuclei (%) [1]: 63.16% and 78.47%
Population Hoechst High Intensity Objects (%) [1]: 0%
Population Membrane Permeable-Phenotype (%) [1]: 4.17% and 9.15%
Population Mitochondria Different-Phenotype (%) [1]: 12.5% and 7.93%
Population Mitotic Cells (%) [1]: 91.07% and 67.65%
Population Normal (%) [1]: 100%
Population Pyknosed Nuclei (%) [1]: 24.56% and 16.27%
Population Tubulin-Different-Phenotype (%) [1]: 20.14% and 25%
Total Cell Count [1]: 228 and 209
Population Apoptotic (%) [2]: 15.09% and 31.43%
Population Fragmented Nuclei (%) [2]: 12.72% and 8.65%
Population Healthy Nuclei (%) [2]: 64.04% and 80.13%
Population Hoechst High Intensity Objects (%) [2]: 0%
Population Membrane Permeable-Phenotype (%) [2]: 8.22% and 6.4%
Population Mitochondria Different-Phenotype (%) [2]: 23.97% and 16.8%
Population Mitotic Cells (%) [2]: 84.91% and 68.57%
Population Normal (%) [2]: 100%
Population Pyknosed Nuclei (%) [2]: 23.25% and 11.22%
Population Tubulin-Different-Phenotype (%) [2]: 54.79% and 75.6%
Total Cell Count [2]: 228 and 312
Population Fragmented Nuclei (%) [3]: 10.42% and 4.72%
Population Healthy Nuclei (%) [3]: 77.5% and 83.96%
Population Hoechst High Intensity Objects (%) [3]: 0%
Population Membrane Permeable-Phenotype (%) [3]: 1.08% and 2.81%
Population Mitochondria Different-Phenotype (%) [3]: 4.84% and 10.11%
Population Mitotic Cells (%) [3]: 93.1% and 75%
Population Normal (%) [3]: 100%
Population Pyknosed Nuclei (%) [3]: 12.08% and 11.32%
Population Tubulin-Different-Phenotype (%) [3]: 11.29% and 23.03%
Total Cell Count [3]: 240 and 212
Population Apoptotic (%) [4]: 13.33% and 25%
Population Healthy Nuclei (%) [4]: 66.94% and 85.67%
Population Hoechst High Intensity Objects (%) [4]: 0%
Population Membrane Permeable-Phenotype (%) [4]: 8.43% and 2.18%
Population Mitochondria Different-Phenotype (%) [4]: 24.7% and 21.82%
Population Mitotic Cells (%) [4]: 86.67% and 75%
Population Normal (%) [4]: 100%
Population Pyknosed Nuclei (%) [4]: 18.15% and 9.97%
Population Tubulin-Different-Phenotype (%) [4]: 63.25% and 79.64%
Total Cell Count [4]: 248 and 321
Population Apoptotic (%) [5]: 26.67% and 31.25%
Population Fragmented Nuclei (%) [5]: 11.31% and 7.86%
Population Healthy Nuclei (%) [5]: 83.21% and 85.15%
Population Hoechst High Intensity Objects (%) [5]: 0%
Population Membrane Permeable-Phenotype (%) [5]: 0.88% and 7.18%
Population Mitotic Cells (%) [5]: 73.33% and 68.75%
Population Normal (%) [5]: 100%
Population Pyknosed Nuclei (%) [5]: 5.47% and 6.99%
Population Tubulin-Different-Phenotype (%) [5]: 7.46% and 16.92%
Total Cell Count [5]: 274 and 229
Population Apoptotic (%) [6]: 33.33% and 64.71%
Population Fragmented Nuclei (%) [6]: 14.48% and 6.69%
Population Healthy Nuclei (%) [6]: 77.44% and 87.9%
Population Hoechst High Intensity Objects (%) [6]: 0%
Population Membrane Permeable-Phenotype (%) [6]: 1.3% and 2.9%
Population Mitochondria Different-Phenotype (%) [6]: 11.3% and 9.42%
Population Mitotic Cells (%) [6]: 66.67% and 35.29%
Population Normal (%) [6]: 100%
Population Pyknosed Nuclei (%) [6]: 8.08% and 5.41%
Population Tubulin-Different-Phenotype (%) [6]: 43.48% and 85.14%
Total Cell Count [6]: 297 and 314
